Here are results for 14 compounds from ChEMBL document CHEMBL1159005, “Inhibitory effects of flavonoids on Moloney murine leukemia virus reverse transcriptase activity” (J Nat Prod, 1992).

Assay [1] has as its system Moloney murine leukemia virus. Nature of the assay: Inhibition of Moloney murine leukemia virus reverse transcriptase using (ribocytidylic acid)n(deoxyguanylic acid)12-18 as template primer by liquid scintillation counting. The procedure, abridged: (§1)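 30 μl mix of 50 mM Tris-HCl pH 8.3, 75 mM KCl, 10 mM DTT, 3 mM MgCl₂, 3 μg nuclease-free BSA, 0.5 μg template-primer, 2 mM dTTP or dGTP with 0.5 μCi matching [³H]-dNTP, and 5 units MMLV RT. Incubated 37° for 30 min, stopped with EDTA. Duplicate aliquots spotted on DE-81 paper, washed, and counted by liquid scintillation.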

Assay [2] in a line: Selectivity for Moloney murine leukemia virus reverse transcriptase over Escherichia coli DNA polymerase 1.
In assay [3] the test system is Moloney murine leukemia virus. Nature of the assay: Inhibition of Moloney murine leukemia virus reverse transcriptase using (riboadenylic acid)n(deoxythymidylic acid)12-18 as template primer by liquid scintillation counting. The procedure, abridged: as §1

As for `O=c1c(O)c(-c2ccc(O)cc2)oc2cc(O)cc(O)c12`, the ID50 in assay [1] stood at 1290 nM; in assay [3] it was 1220 nM. In assay [2], this compound gave a fold change (FC) of 10.

With `O=c1c(O)c(-c2ccc(O)c(O)c2)oc2cc(O)cc(O)c12`, the ID50 amounted to 170 nM in assay [1] and 200 nM in assay [3]. In addition, in assay [2], the fold change (FC) came to 10.

`O=c1c(O)c(-c2cc(O)c(O)c(O)c2)oc2cc(O)cc(O)c12`: the ID50 in assay [1] is 280 nM; in assay [3], 250 nM. The same compound displayed a fold change (FC) in assay [2] of 10.

On to `Oc1cc(O)c2c(c1)O[C@H](c1ccc(O)c(O)c1)[C@H](O)C2`, for which the ID50 in assay [1] is 2650 nM; in assay [3], 2580 nM.

With `Oc1cc(O)c2c(c1)O[C@H](c1ccc(O)c(O)c1)[C@@H](O)C2`, the ID50 is 2860 nM in assay [1] and 2750 nM in assay [3].

Take `O=c1c(O)c(-c2ccccc2)oc2ccccc12`: the ID50 in assay [1] and in assay [3] was more than 420000 nM in each case.

Consider `COc1ccc([C@@H]2CC(=O)c3c(O)cc(O)cc3O2)cc1O`, for which the figures for the ID50 in assay [1] and in assay [3] were 22100 nM and 20900 nM, respectively.

With `C[C@H]1O[C@@H](Oc2c(-c3cc(O)c(O)c(O)c3)oc3cc(O)cc(O)c3c2=O)[C@@H](O)[C@@H](O)[C@@H]1O`, the ID50 in assay [1] is 9690 nM; in assay [3], 10000 nM.

On to `O=c1c(O)c(-c2ccc(O)cc2O)oc2cc(O)cc(O)c12`, for which the ID50 is 1010 nM in assay [1] and 1030 nM in assay [3]. In assay [2], this compound showed a fold change (FC) of 10.

For `O=C1c2c(O)cc(O)cc2OC(c2ccc(O)c(O)c2)C1O` (racemic), the ID50 in assay [1] amounted to 2460 nM; in assay [3] it was 2430 nM. This compound also returned a fold change (FC) in assay [2] of 10.

Consider `O=c1c(O)c(-c2ccc(O)c(O)c2)oc2cc(O)ccc12`, for which the ID50 worked out at 240 nM in assay [1] and 280 nM in assay [3].

`O=c1cc(-c2ccccc2)oc2cc(O)ccc12`: the ID50 in assay [1] and in assay [3] was more than 420000 nM in each case.

Turning to `C[C@@H]1O[C@@H](OC[C@H]2O[C@@H](Oc3c(-c4ccc(O)c(O)c4)oc4cc(O)cc(O)c4c3=O)[C@H](O)[C@@H](O)[C@@H]2O)[C@H](O)[C@H](O)[C@H]1O`, the ID50 in assay [1] stood at 7330 nM; in assay [3], 7270 nM.

On to `O=C1CC(c2ccccc2)Oc2ccccc21` (stereo not drawn), for which the ID50 in assay [1] and in assay [3] was more than 446000 nM in each case.
